ChEMBL document CHEMBL5214971, “Multiple approaches to repurposing drugs for neuroblastoma” (Bioorg Med Chem, 2022)

Experiments:
[1] = tested on: SK-N-AS; assay: Anticancer activity against human SK-N-AS cells assessed as reduction in cell viability incubated for 48 hrs by resazurin dye based fluorescence assay; format: functional
How it was run: (§1)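 Cells seeded at 1×10^4 cells/well in DMEM/Ham's F12 (1:1, L-glutamine, 15 mM HEPES) with 10% FBS, 37°C, 5% CO2. Compounds in DMSO, 50 μM then two-fold over 8 further dilutions to 0.195 μM; 0.5% DMSO final. 48 h exposure. Resazurin 0.0125 mg/ml final, read 3 h (HT1080) or 8 h (SH-SY5Y, SK-N-AS) at Ex 544/Em 590 nm. Inhibition relative to DMSO control; triplicates, ≥2 experiments.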

[2] = tested on: SH-SY5Y; assay: Anticancer activity against human SH-SY5Y cells assessed as reduction in cell viability incubated for 48 hrs by resazurin dye based fluorescence assay; format: functional; how it was run: as §1
[3] = tested on: HT-1080; assay: Anticancer activity against human HT-1080 cells assessed as reduction in cell viability incubated for 48 hrs by resazurin dye based fluorescence assay; format: functional; details: HT-1080, 48 h; how it was run: as §1
[4] = Cytotoxicity against human A549-ACE2 cells expressing ACE2 assessed as reduction in cell viability by CytoTox-Glo assay; format: toxicity, cell-based
[5] = molecular target: Maternal embryonic leucine zipper kinase (Homo sapiens) (UniProt Q14680); assay: Inhibition of MELK (unknown origin) at 1 uM by Adapta assay
Sequence of Maternal embryonic leucine zipper kinase (Homo sapiens) (Q14680 whole entry, looked up): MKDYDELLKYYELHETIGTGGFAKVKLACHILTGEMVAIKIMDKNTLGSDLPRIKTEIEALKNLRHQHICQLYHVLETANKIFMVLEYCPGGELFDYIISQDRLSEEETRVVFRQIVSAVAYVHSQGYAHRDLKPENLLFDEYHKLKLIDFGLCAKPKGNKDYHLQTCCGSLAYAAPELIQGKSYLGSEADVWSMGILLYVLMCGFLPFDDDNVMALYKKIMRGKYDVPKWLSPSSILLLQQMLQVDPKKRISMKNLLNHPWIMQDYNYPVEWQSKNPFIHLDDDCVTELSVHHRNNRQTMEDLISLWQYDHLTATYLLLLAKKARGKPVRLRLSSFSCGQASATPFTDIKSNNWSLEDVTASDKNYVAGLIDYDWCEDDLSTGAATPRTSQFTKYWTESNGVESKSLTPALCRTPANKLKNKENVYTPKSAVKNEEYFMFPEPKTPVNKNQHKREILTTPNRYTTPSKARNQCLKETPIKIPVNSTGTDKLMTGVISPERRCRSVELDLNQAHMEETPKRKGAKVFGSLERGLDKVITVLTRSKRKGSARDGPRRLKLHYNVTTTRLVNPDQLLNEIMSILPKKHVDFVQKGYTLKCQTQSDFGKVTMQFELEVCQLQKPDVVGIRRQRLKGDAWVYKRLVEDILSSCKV

[6] = Cytotoxicity against African green monkey Vero 76 cells assessed as reduction in cell viability; format: toxicity, cell-based; details: African green monkey (Chlorocebus sabaeus)
[7] = Cytotoxicity against human HeLa cells assessed as reduction in cell viability incubated for 48 hrs by CellTiter Glo assay; format: toxicity, cell-based
[8] = molecular target: Calcium/calmodulin-dependent protein kinase type 1 (Homo sapiens) (UniProt Q14012); assay: Inhibition of CAMK1 (unknown origin) at 1 uM by Adapta assay
Sequence of Calcium/calmodulin-dependent protein kinase type 1 (Homo sapiens) (Q14012 whole entry, looked up): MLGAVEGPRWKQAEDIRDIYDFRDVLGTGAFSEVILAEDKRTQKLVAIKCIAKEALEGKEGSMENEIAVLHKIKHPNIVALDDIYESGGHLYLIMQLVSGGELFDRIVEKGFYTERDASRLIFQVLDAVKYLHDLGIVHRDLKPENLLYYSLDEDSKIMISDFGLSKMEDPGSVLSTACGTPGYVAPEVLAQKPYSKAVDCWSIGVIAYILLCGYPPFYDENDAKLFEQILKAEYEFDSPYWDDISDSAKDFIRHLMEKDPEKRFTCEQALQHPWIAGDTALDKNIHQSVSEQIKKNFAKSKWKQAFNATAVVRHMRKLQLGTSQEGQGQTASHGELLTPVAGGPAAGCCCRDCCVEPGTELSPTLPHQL

[9] = molecular target: Cathepsin D (Homo sapiens) (UniProt P07339); assay: Inhibition of cathepsin D (unknown origin) using MCA labelled GKPILFFRLK(Dnp)-D-R-NH as substrate at 200 uM preincubated for 15 mins followed by substrate addition and measured after 2 hrs by fluorometer analysis; details: time 135.0 min
Sequence of Cathepsin D (Homo sapiens) (P07339 65-162 limits assumed): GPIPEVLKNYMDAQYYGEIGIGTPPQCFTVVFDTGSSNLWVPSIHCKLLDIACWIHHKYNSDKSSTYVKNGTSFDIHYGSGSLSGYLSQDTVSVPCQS
Sequence of Cathepsin D (Homo sapiens) (P07339 169-412 limits assumed): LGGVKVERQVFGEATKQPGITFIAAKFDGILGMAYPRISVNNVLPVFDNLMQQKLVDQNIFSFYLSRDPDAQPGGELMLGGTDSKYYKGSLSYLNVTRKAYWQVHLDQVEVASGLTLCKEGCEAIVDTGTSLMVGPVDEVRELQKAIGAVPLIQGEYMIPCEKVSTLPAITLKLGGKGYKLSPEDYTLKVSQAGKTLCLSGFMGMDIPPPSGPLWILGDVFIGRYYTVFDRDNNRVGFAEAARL

| SMILES | IC50 [1] | IC50 [2] | IC50 [3] | also measured |
| --- | --- | --- | --- | --- |
| Cc1ccc(S(=O)(=O)/C=C/C#N)cc1 | 1.23 µM | 0.85 µM | – | – |
| CCN(CC)CCCC(C)Nc1c2ccc(Cl)cc2nc2ccc(OC)cc12 (centres undefined) [QUINACRINE] | – | 8.57 µM | 29 µM | – |
| COc1ccc2nc3cc(Cl)ccc3c(Nc3ccc(O)c(CN4CCCC4)c3)c2c1 | 3.86 µM | 1.2 µM | 3.6 µM | – |
| COc1ccc2nc3cc(Cl)ccc3c(Nc3cc(CN4CCCC4)c(O)c(CN4CCCC4)c3)c2c1 | – | 9.7 µM | 13.8 µM | – |
| O=C(Nc1ccc([N+](=O)[O-])cc1Cl)c1cc(Cl)ccc1O [NICLOSAMIDE] | 2.33 µM | 0.87 µM | – | – |
| CN1CCN(c2ccc(C(=O)Nc3n[nH]c4ccc(Cc5cc(F)cc(F)c5)cc34)c(NC3CCOCC3)c2)CC1 [ENTRECTINIB] | 4.47 µM | 1.6 µM | – | – |
| COc1ccc2nc3cc(Cl)ccc3c(Nc3cc(CN4CCCC4)c(O)c(CN4CCCC4)c3)c2n1 [PYRONARIDINE] | 3.45 µM | 1.7 µM | 4.23 µM | IC50 [4]: > 10 µM; inhibition [5]: 31%; IC50 [6]: 1.3 µM; IC50 at 48 h [7]: 3.1 µM; inhibition [8]: 35%; inhibition [9]: > 50% |
| C[C@@H](Oc1cc(-c2cnn(C3CCNCC3)c2)cnc1N)c1c(Cl)ccc(F)c1Cl [CRIZOTINIB] | 12.1 µM | 0.92 µM | – | – |
| COc1ccc2nc3cc(Cl)ccc3c(Nc3cc(CN(C)C)c(O)c(CN(C)C)c3)c2c1 | 5.4 µM | 3.41 µM | 6.09 µM | – |
| CCCCCCCCc1ccc(CCC(N)(CO)CO)cc1 [FINGOLIMOD] | 6.11 µM | 4.71 µM | – | – |
